Laboratory results reported in ChEMBL document CHEMBL1148927, “A novel antimicrobial indolizinium alkaloid from Aniba panurensis” (J Nat Prod, 2004).
Calls of active or inactive are those of the source. The calls are words filed in the database; no cut-off is given here.

Experiments:
Enterococcus faecium [1] = experiment: […] activity against Enterococcus faecium 1438 at 100 ug/mL after 18 hrs by broth microdilution assay; type: functional, organism-based
Method in brief: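 E. faecium 1438 clinical isolate grown at 37 °C with 100 rpm shaking in Todd Hewitt broth with 0.5% yeast extract and 2% NaCl to exponential phase. Culture adjusted to A600 0.3, then diluted 1:1000. Added to dried sample in wells, incubated 18 h, and growth read at A650 against medium-only cultures. Chloramphenicol 100 µg/mL was the inhibition control.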

Staphylococcus aureus [2] = experiment: […] activity against Staphylococcus aureus 385 at 100 ug/mL after 24 hrs by broth microdilution assay
Pichia kudriavzevii = experiment: Antifungal activity against Candida krusei ATCC 6258 by broth microdilution assay; type: functional
Method in brief: (§1)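 Broth microdilution in RPMI 1640 buffered with MOPS, following NCCLS guidelines; values reported as MIC90.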

Enterococcus faecium [3] = experiment: […] activity against Enterococcus faecium 1438 by broth microdilution assay; type: functional
Staphylococcus aureus [4] = experiment: […] activity against Staphylococcus aureus 385 after 24 hrs by broth microdilution assay
Candida albicans = experiment: Antifungal activity against Candida albicans 99-788 after 24 hrs by broth microdilution assay; type: functional
Method in brief: (§2)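 Clinical isolates grown in YM broth at 37 °C with shaking at 100 rpm to exponential phase, adjusted to A600 = 0.3, then diluted 1:150 (C. albicans) or 1:128 (C. neoformans). Samples dried in wells, culture added, and tested top dose 250 µg/mL plus five 2-fold dilutions. Incubation 24 h (C. albicans) or 72 h (C. neoformans). A650 read; MIC50 = concentration lowering A650 ≥50% vs medium-only cultures.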

[5] = Toxicity in sheep red blood cells assessed as hemolysis after 2 hrs; type: cell-based, Ovis aries; conditions: erythrocyte
Method in brief: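 Sheep red blood cells at 4% final in 0.2 mL, with samples serially diluted in phosphate-buffered saline; highest dose contained 5% DMSO. Incubated 2 h at 37 °C, then 0.1 mL taken to measure hemolysis.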

Candida parapsilosis = experiment: Antifungal activity against Candida parapsilosis ATCC 22019 by broth microdilution assay; type: functional; conditions: Lodderomyces parapsilosis; method in brief: as §1
[6] = Lipophilicity, log K in octanol water; type: physicochemical
Cryptococcus neoformans [7] = experiment: Antifungal activity against Cryptococcus neoformans 96-1034 after 72 hrs by broth microdilution assay; type: functional; method in brief: as §2
Cryptococcus neoformans [8] = experiment: Antifungal activity against Cryptococcus neoformans 96-1034 by broth microdilution assay; type: functional; method in brief: as §1
Clavispora lusitaniae = experiment: Antifungal activity against Candida lusitaniae by broth microdilution assay; type: functional; method in brief: as §1
Nakaseomyces glabratus = experiment: Antifungal activity against Candida glabrata by broth microdilution assay; type: functional; method in brief: as §1

Q: With `O=C(N[C@H](CO)[C@H](O)c1ccc([N+](=O)[O-])cc1)C(Cl)Cl` as the compound, how does the Activity (Enterococcus faecium [1]) read?
A: Active

Q: Which Activity (Staphylococcus aureus [2]) does the source give for `O=C(O)c1cn(C2CC2)c2cc(N3CCNCC3)c(F)cc2c1=O` here?
A: Active

Q: Which MIC90 (Pichia kudriavzevii) does the source give for `CCCCCCCC/C=C\c1c(C)c(/C=C\CCCCCCCC)c2[n+](c1C)CCC2.O=C([O-])C(F)(F)F` [ANIBAMINE] here?
A: 0.5 µg/mL

Q: What about the MIC50 (Enterococcus faecium [3]) of the same compound?
A: 0.25 µg/mL

Q: And the MIC50 (Staphylococcus aureus [4])?
A: > 25 µg/mL

Q: What about the MIC50 (Candida albicans) of the same compound?
A: 0.25 µg/mL

Q: What about the MIC90 (Candida albicans) of the same compound?
A: 0.5 µg/mL

Q: And the Activity [5]?
A: Toxic

Q: And the MIC90 (Candida parapsilosis)?
A: 0.5 µg/mL

Q: What about the “log K” value [6] of the same compound?
A: 9.1

Q: What about the MIC50 (Cryptococcus neoformans [7]) of the same compound?
A: 0.25 µg/mL

Q: What about the MIC90 (Cryptococcus neoformans [8]) of the same compound?
A: 0.25 µg/mL

Q: And the MIC90 (Clavispora lusitaniae)?
A: 1 µg/mL

Q: And the MIC90 (Nakaseomyces glabratus)?
A: 2 µg/mL
